pIC50, pKd: −log10 of the molar value. Each block holds one compound with its values, some of them ahead of it.
Tests used:
Renin [1] = biological target: T1, Renin (Homo sapiens, UniProt P00797); test: Inhibition of human recombinant renin using fluorescence-quenched (RE(EDANS)IHPFHLVIHTK(Dabcyl)R as substrate incubated for 1 hr prior to substrate addition measured after 1 hr by fluorescence polarization assay
T1 sequence (P00797 whole entry): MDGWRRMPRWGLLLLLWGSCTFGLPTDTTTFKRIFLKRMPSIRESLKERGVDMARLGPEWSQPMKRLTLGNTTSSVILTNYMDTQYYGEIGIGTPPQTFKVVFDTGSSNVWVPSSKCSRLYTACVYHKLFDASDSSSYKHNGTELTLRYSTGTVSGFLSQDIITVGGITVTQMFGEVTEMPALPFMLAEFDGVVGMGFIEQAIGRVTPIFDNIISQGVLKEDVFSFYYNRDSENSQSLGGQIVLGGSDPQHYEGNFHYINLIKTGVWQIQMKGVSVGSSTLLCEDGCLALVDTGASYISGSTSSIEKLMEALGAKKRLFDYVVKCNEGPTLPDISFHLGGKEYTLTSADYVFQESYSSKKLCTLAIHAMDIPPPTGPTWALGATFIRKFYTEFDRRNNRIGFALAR

Renin (Homo sapiens) = biological target: T2, Renin (Homo sapiens) (UniProt P00797); test: Inhibition of human recombinant renin using fluorescence-quenched (RE(EDANS)IHPFHLVIHTK(Dabcyl)R as substrate at 100 uM incubated for 1 hr prior to substrate addition measured after 1 hr by fluorescence polarization assay
T2 sequence (whole entry): T1 sequence (P00797 whole entry)

Beta-secretase 2 = biological target: T3, Beta-secretase 2 (Homo sapiens, UniProt Q9Y5Z0); test: Inhibition of human recombinant BACE2 expressed in baculovirus-infected SF9 cells using fluorescence-quenched RE(EDANS)-EVNLDAEF-K(DABSYL)-R as substrate incubated for 1 hr prior to substrate addition measured after 1 hr by fluorescence polarization assay
T3 sequence (Q9Y5Z0 whole entry): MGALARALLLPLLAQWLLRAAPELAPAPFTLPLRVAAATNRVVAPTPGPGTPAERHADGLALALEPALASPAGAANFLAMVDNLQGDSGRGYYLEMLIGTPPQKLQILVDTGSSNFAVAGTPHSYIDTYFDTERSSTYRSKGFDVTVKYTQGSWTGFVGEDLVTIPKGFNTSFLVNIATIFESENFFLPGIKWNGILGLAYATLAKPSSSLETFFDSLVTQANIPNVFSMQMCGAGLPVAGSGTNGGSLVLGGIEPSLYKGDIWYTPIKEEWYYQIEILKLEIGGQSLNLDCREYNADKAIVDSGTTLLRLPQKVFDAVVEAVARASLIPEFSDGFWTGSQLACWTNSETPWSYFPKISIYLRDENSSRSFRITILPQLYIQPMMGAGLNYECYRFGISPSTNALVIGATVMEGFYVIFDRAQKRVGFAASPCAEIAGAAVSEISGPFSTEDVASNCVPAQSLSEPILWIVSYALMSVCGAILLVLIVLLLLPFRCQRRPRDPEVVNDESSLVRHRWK

[2] = Cmax in Sprague-Dawley rat at 6 mg/kg, po by HPLC analysis; assay type: ADME, organism-based; parameters: dose 6 mg/kg, route oral; details: in vivo
How it was run: (§1)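 Fed Sprague–Dawley rats dosed at 2 mg/kg i.v. and 6 mg/kg p.o.; plasma levels followed over 24 h to derive oral AUC(0-24 h), Cmax, t1/2, plasma clearance, Vdss and oral bioavailability.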

Cathepsin D = Cathepsin D (Homo sapiens, UniProt P07339); test: Inhibition of human recombinant cathepsin D expressed in baculovirus-infected SF9 cells using fluorescence-quenched Ac-E-D(EDANS)-KPILFFRLG-K(Dabcyl)-E-Amid as substrate incubated for 1 hr prior to substrate addition measured after 1 hr by fluorescence polarization assay
[3] = Plasma clearance in Sprague-Dawley rat at 2 mg/kg, iv and 6 mg/kg, po by HPLC analysis; assay type: ADME, organism-based; how it was run: as §1
Rattus norvegicus [4] = test: Antihypertensive activity in telemetered hypertensive double-transgenic rat model expressing human renin angiotensinogen assessed as time required for 50 % recovery at 6 mg/kg, po; assay type: functional
How it was run: (§2)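 Telemetered hypertensive double-transgenic rats given a single oral dose (6 or 30 mg/kg); mean arterial blood pressure monitored for maximal reduction from pre-treatment baseline and time to 50% recovery to baseline.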

[5] = Inhibition of human recombinant pepsin A expressed in Escherichia coli using fluorescence-quenched Dabcyl-E-R-Nle-F-L-S-F-P-EDANS as substrate incubated for 1 hr prior to substrate addition measured after 1 hr by fluorescence polarization assay
Rattus norvegicus [6] = test: Antihypertensive activity in telemetered hypertensive double-transgenic rat model expressing human renin and angiotensinogen assessed as reduction of mean arterial blood pressure at 6 mg/kg, po; assay type: functional, Artery; how it was run: as §2
Cathepsin E = biological target: T4, Cathepsin E (Homo sapiens, UniProt P14091); test: Inhibition of human recombinant cathepsin E expressed in Escherichia coli using fluorescence-quenched Ac-E-D(EDANS)-KPILFFRLG-K(Dabcyl)-E-Amid as substrate incubated for 1 hr prior to substrate addition measured after 1 hr by fluorescence polarization assay
T4 sequence (P14091 whole entry): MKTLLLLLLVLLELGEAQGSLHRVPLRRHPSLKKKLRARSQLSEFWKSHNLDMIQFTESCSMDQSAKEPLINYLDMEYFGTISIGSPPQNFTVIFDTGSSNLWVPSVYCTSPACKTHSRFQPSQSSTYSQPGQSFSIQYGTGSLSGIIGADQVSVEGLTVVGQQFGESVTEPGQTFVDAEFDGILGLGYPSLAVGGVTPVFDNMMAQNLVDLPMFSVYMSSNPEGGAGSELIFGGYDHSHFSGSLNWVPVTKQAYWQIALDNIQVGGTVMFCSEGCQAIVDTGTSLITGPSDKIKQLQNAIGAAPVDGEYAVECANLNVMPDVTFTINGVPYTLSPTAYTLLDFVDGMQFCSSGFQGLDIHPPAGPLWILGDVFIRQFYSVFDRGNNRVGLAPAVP

Rattus norvegicus [7] = test: Antihypertensive activity in telemetered hypertensive double-transgenic rat model expressing human renin angiotensinogen assessed as time required for 50 % recovery at 30 mg/kg, po; assay type: functional; how it was run: as §2
Cytochrome P450 3A4 = Cytochrome P450 3A4 (Homo sapiens, UniProt P08684); test: Time dependent inhibition of CYP3A4 (unknown origin); assay type: ADME; details: TDE = time-dependent effect
[8] = Volume of distribution at steady state in Sprague-Dawley rat at 2 mg/kg, iv and 6 mg/kg, po by HPLC analysis; assay type: ADME, organism-based; details: in vivo, read-out: Vdss; how it was run: as §1
Rattus norvegicus [9] = test: Antihypertensive activity in telemetered hypertensive double-transgenic rat model expressing human renin and angiotensinogen assessed as reduction of mean arterial blood pressure at 30 mg/kg, po; assay type: functional, Artery; how it was run: as §2
[10] = Half life in Sprague-Dawley rat at 2 mg/kg, iv and 6 mg/kg, po by HPLC analysis; assay type: ADME, organism-based; details: in vivo; how it was run: as §1
Beta-secretase 1 = Beta-secretase 1 (Homo sapiens, UniProt P56817); test: Inhibition of human recombinant BACE1 expressed in baculovirus-infected SF9 cells using fluorescence-quenched RE(EDANS)-EVNLDAEF-K(DABSYL)-R as substrate incubated for 1 hr prior to substrate addition measured after 1 hr by fluorescence polarization assay
[11] = Oral bioavailability in Sprague-Dawley rat at 6 mg/kg by HPLC analysis; assay type: ADME, organism-based; details: in vivo; how it was run: as §1
[12] = AUC (0 to 24 hrs) in Sprague-Dawley rat at 6 mg/kg, po by HPLC analysis; assay type: ADME, organism-based; parameters: time < 24 hr, dose 6 mg/kg, route oral; details: plasma; how it was run: as §1
Gastricsin = biological target: T5, Gastricsin (Homo sapiens, UniProt P20142); test: Inhibition of human recombinant pepsin C expressed in Escherichia coli using fluorescence-quenched Dabcyl-E-R-Nle-F-L-S-F-P-EDANS as substrate incubated for 1 hr prior to substrate addition measured after 1 hr by fluorescence polarization assay
T5 sequence (P20142 whole entry): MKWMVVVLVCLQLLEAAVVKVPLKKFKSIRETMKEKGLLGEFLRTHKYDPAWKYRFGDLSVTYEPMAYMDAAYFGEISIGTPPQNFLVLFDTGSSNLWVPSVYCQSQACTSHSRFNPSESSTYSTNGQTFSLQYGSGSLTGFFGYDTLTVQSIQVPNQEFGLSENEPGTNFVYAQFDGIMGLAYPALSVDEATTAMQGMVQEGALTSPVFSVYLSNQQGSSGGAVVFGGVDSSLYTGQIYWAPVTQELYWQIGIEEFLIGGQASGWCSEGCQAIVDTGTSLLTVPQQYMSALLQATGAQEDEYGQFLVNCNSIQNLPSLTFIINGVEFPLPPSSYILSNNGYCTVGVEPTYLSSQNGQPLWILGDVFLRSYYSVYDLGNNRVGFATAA

Renin [13] = biological target: T1, Renin; test: Inhibition of human plasma renin
Renin [14] = biological target: T1, Renin; test: Binding affinity to human recombinant renin by NMR titration analysis
Rattus norvegicus [15] = test: Antihypertensive activity in po dosed telemetered hypertensive double-transgenic rat model expressing human renin and angiotensinogen assessed as reduction of mean arterial blood pressure; assay type: functional, organism-based; details: Artery; how it was run: as §2

Chain of Beta-secretase 1 (P56817 whole entry): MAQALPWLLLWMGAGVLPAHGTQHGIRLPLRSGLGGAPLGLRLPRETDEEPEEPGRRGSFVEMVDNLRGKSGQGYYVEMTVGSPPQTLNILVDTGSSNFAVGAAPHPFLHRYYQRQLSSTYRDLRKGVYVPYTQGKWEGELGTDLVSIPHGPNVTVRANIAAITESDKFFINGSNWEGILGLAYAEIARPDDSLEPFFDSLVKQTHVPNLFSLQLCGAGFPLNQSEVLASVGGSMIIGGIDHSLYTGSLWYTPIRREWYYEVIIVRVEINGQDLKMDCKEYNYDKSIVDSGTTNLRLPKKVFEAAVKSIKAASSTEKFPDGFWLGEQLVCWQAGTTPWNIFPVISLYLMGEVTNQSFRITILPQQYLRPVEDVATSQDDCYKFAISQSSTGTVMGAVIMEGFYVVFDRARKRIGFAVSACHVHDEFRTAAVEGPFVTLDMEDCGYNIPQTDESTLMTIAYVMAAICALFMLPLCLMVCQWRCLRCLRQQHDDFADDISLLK
Chain of Cytochrome P450 3A4 (P08684 whole entry): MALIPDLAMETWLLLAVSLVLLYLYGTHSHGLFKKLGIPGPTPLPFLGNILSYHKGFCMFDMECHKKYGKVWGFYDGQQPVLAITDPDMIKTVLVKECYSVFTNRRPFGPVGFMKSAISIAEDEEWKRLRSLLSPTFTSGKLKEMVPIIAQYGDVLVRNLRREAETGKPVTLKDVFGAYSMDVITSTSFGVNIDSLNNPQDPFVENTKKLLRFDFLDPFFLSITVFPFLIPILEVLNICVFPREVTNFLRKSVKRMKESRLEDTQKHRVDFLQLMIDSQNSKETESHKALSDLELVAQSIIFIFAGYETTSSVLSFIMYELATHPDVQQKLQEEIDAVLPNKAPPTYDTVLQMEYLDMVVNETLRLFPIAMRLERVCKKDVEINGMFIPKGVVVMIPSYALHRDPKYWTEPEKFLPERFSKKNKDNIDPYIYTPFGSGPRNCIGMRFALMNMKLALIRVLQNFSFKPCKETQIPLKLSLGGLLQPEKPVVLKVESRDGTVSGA
Chain of Cathepsin D (P07339 65-162 limits assumed): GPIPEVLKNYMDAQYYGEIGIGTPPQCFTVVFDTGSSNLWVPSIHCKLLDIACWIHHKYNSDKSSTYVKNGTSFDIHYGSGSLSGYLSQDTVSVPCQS
Chain of Cathepsin D (P07339 169-412 limits assumed): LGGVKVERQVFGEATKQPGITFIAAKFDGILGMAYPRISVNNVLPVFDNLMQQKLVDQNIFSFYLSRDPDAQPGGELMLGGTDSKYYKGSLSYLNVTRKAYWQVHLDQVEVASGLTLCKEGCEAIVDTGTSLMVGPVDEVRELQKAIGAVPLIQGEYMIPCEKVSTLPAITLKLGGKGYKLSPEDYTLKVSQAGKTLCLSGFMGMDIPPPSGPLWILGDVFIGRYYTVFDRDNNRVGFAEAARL

SMILES: O=C(NCC1c2ccccc2Oc2ccccc21)C1CCCNC1 (racemic)
- inhibition (Renin (Homo sapiens)): 0%

SMILES: CC(O)CN1CC2c3ccccc3Nc3ccccc3C2C1 (racemic)
- pKd (Renin [14]): < 3.30
- pIC50 (Renin [1]): < 4.00

SMILES: OC(CC1c2ccccc2Sc2ccccc21)CN1CCCC1 (racemic)
- pKd (Renin [14]): < 3.30
- pIC50 (Renin [1]): < 4.00

SMILES: COCCCCC1(CNC(=O)[C@@H]2CNC[C@H](NS(=O)(=O)c3ccc(C)cc3)C2)c2ccccc2Oc2ccccc21 [listing 2 of 2 here]
- Activity (Rattus norvegicus [15]): Dose-dependent effect

SMILES: Cc1ccc(S(=O)(=O)N[C@@H]2CNC[C@H](C(=O)NCC(c3ccccc3)c3ccccc3)C2)cc1
- pIC50 (Renin [1]): < 4.52

SMILES: COCCCCC1(CNC(=O)C2CCCNC2)c2ccccc2Oc2ccccc21 (racemic)
- pIC50 (Renin [1]): 5.40

Continued, in another order:

- pIC50 (Renin [1]): 6.30
SMILES: COCCCCC1(CNC(=O)[C@H]2CNC[C@@H](NS(=O)(=O)c3ccc(C)cc3)C2)c2ccccc2Oc2ccccc21

- pIC50 (Renin [1]): 8.40
SMILES: COCCCCC1(CNC(=O)[C@@H]2CNC[C@H](NS(=O)(=O)c3ccc(C)cc3)C2)c2ccccc2Oc2ccccc21 (racemic)

- pIC50 (Beta-secretase 2): < 4.52
- Cmax [2]: 222 nM
- pIC50 (Cathepsin D): < 4.52
- clearance [3]: 43.3 mL/min/kg
- pIC50 [5]: < 4.52
- pIC50 (Cathepsin E): < 4.52
- inhibition (INH) (Cytochrome P450 3A4): tde
- pIC50 (Renin [1]): 8.52
- Vd [8]: 5.3 L/kg
- half-life [10]: 2.3 h
- pIC50 (Beta-secretase 1): < 4.52
- bioavailability [11]: 18%
- AUC(0-t) at 24 h [12]: 0.75 µM·h
- pIC50 (Gastricsin): < 4.52
- pIC50 (Renin [13]): 7.60
SMILES: COCCCCC1(CNC(=O)[C@@H]2CNC[C@H](NS(=O)(=O)c3ccc(C)cc3)C2)c2ccccc2Oc2ccccc21 [listing 1 of 2 here]
- Time (Rattus norvegicus [4]): 3.1 h
- Activity (Rattus norvegicus [6]): 28 mmHg
- Time (Rattus norvegicus [7]): 7.8 h
- Activity (Rattus norvegicus [9]): 58 mmHg

- pIC50 (Renin [1]): 6.30
SMILES: Cc1ccc(S(=O)(=O)N[C@H]2CNC[C@@H](C(=O)NCC(c3ccccc3)c3ccccc3)C2)cc1

- pIC50 (Renin [1]): 5.92
SMILES: Cc1ccc(S(=O)(=O)N[C@H]2CNC[C@@H](C(=O)NCC(c3ccccc3)c3ccccc3)C2)cc1 (racemic)

- pIC50 (Renin [1]): 7.05
SMILES: Cc1ccc(S(=O)(=O)N[C@H]2CNC[C@@H](C(=O)NCC3c4ccccc4Oc4ccccc43)C2)cc1 (racemic)

Source: ChEMBL document CHEMBL2321871, “A novel class of oral direct renin inhibitors: highly potent 3,5-disubstituted piperidines bearing a tricyclic p3-p1 pharmacophore” (J Med Chem, 2013)
